According to ChEMBL document CHEMBL1125578, “Synthesis of a series of nitrothiophenes with basic or electrophilic substituents and evaluation as radiosensitizers and as bioreductively activated cytotoxins” (J Med Chem, 1991):

Assays:
[1] = The ratio of C50(AIR) to that of C50(N2).; format: functional
In short: (§1)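 V79 cells were tested in an MTT assay, with incubations run under air or under nitrogen. Optical density was taken as proportional to the number of viable cells at the end of incubation. C50 is the concentration lowering optical density by 50% versus controls. The ratio is C50(AIR)/C50(N2).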

V79 [2] = assay: Reduction of optical density by 50% compared to controls when assay was performed under nitrogen in Hypoxic V79 Cells.; format: functional, Cricetulus griseus; in short: as §1
Mus musculus = assay: The maximum tolerated dose described as the highest single intraperitoneal dose which did not produce severe or persistent clinical signs or death of the adult non-tumor bearing mice within 24 hours.; format: functional
In short: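 Adult non-tumor-bearing mice received escalating single ip doses of compound, dissolved fresh in 0.1 M phosphate-buffered saline, pH 7.4, at 0.02 mL/g body weight.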

V79 [3] = assay: Reduction of optical density by 50% compared to controls when assay was performed under air in […] V79 Cells.; format: functional, Cricetulus griseus; in short: as §1
[4] = In vivo radiosensitization of KHT tumors in mice by administration at a dose of 0.38 mmol/kg intraperitoneally. The optimum time interval between injection and irradiation of tumor was 60 minutes.; format: ADME, organism-based; details: mouse, ip, 1 h
[5] = system: V79 cells (Cricetulus griseus); assay: In vitro concentration of gamma-radiation to give an enhancement ratio of 1.6 when compared to control V79.
V79 [6] = assay: Compound was evaluated for its concentration to reduce the optical density by 50% compared to controls when assay was performed under air in […] V79 Cells; format: functional, Cricetulus griseus; in short: as §1
[7] = In vivo radiosensitization of KHT tumors in mice by administration at a dose of 0.34 mmol/kg intraperitoneally. The optimum time interval between injection and irradiation of tumor was 30 minutes.; format: ADME, organism-based; details: mouse, ip, 0.5 h
[8] = In vivo radiosensitization of KHT tumors in mice by administration at a dose of 0.17 mmol/kg intraperitoneally. The optimum time interval between injection and irradiation of tumor was 60 minutes.; format: ADME, organism-based; details: mouse, ip, 1 h

Row | SMILES | Ratio [1] | C50 (V79 [2]) [mM] | MTD (Mus musculus) [mM/kg] | C50 (V79 [3]) [mM] | Surviving fraction [4] | Activity [5] [mM] | C50 (V79 [6]) [mM] | Surviving fraction [7] | Surviving fraction [8]
1 | O=[N+]([O-])c1nccn1CC(O)CN1CC1 (stereo unspecified) | 67 | 0.0045 | 0.38 | 0.3 | 0.00083 | 0.1 | – | – | –
2 | Cc1sc(C(=O)NCC2CO2)cc1[N+](=O)[O-] (stereo unspecified) | 0.9 | 0.4 | – | 0.35 | – | 0.2 | – | – | –
3 | Cc1sc(C(=O)NCCN2CCOCC2)cc1[N+](=O)[O-].Cl | 1 | 2.5 | 0.34 | 2.5 | – | 1 | – | – | –
4 | O=C(/C=C/c1ccc([N+](=O)[O-])s1)NCC1CO1 (stereo unspecified) | 1 | 0.08 | – | 0.08 | – | 0.05 | – | – | –
5 | COC(=O)[C@H](CCCCN)NC(=O)c1cc([N+](=O)[O-])c(C)s1.Cl | 1 | 0.35 | 0.34 | 0.35 | – | 0.05 | – | – | –
6 | Cc1sc(C(=O)NCCCN2CCCC2)cc1[N+](=O)[O-].Cl | – | – | 0.24 | – | – | 0.03 | – | – | –
7 | Cc1cc(CC2CO2)sc1[N+](=O)[O-] (stereo unspecified) | 1.3 | 0.045 | – | 0.065 | – | 0.06 | – | – | –
8 | COCC(O)Cn1ccnc1[N+](=O)[O-] (stereo unspecified) [MISONIDAZOLE] | – | 4 | 4 | 45 | – | 0.6 | – | – | –
9 | C=CCNC(=O)c1ccc([N+](=O)[O-])s1 | 2.5 | 0.11 | – | – | – | 0.08 | 0.3 | – | –
10 | Cc1sc(C(=O)NCCN2CCCCC2)cc1[N+](=O)[O-].Cl | 2.3 | 0.8 | <0.34 | 1.8 | – | 0.07 | – | – | –
11 | Cc1sc(C(=O)NCCN(C)C)cc1[N+](=O)[O-].Cl | – | – | 0.34 | – | – | 0.1 | – | 0.005 | –
12 | Cl.O=C(NCCN1CCCCC1)c1ccc([N+](=O)[O-])o1 | 3 | 0.016 | 0.17 | 0.05 | – | 0.01 | – | – | 0.0022
13 | Br.O=[N+]([O-])c1nccn1CC(O)CNCCBr (stereo unspecified) | 26 | 0.09 | 1 | 2.3 | – | 0.1 | – | – | –
14 | O=C(NCC1CO1)c1ccc([N+](=O)[O-])s1 (stereo unspecified) | 1 | 0.15 | – | 0.15 | – | 0.05 | – | – | –
